# HCV core dimer: inhibitors of HCV core protein dimerization, primary screen, biochemical, TR-FRET, high-throughput | TR-FRET GST/Flag-core106 dimerization, 1536-well | inhibition, % at 5 µM | 300,000 compounds, 0.33% hits;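 active = inhibition above the mean of all tested compounds plus 3 SD, set per screening campaign, cut at about 45% in these data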
#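 Assay system: GST-tagged and Flag-tagged HCV core protein residues 1-106 / Times: compound-protein-antibody incubation 4 h at 22.5 °C / Signal: time-resolved FRET, ex 340 nm, em 617 and 671 nm / Evaluation: % inhibition based on acceptor/donor emission ratio / Benchmarks: wells lacking GST-core106 and wells with excess unlabelled core106 / Repeats: singlicate, one well per compound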
# HSF1 activator: HSF-1 activators, primary screen, NIH3T3-HGL cells, MG132 stress, luminescence, single point; 300,000 compounds, 1.7% hits; activation, % at 9 µM; NIH3T3-HGL HSF-1 luciferase reporter, 8 h; 100% = twice DMSO control signal;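 active = mean replicate activation of at least 50% with a set share of replicates each reaching 50%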;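 also: 0% = median of the neutral control wells and 100% = twice that signal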
# HSF1 inh: HSF1 inhibitors in luciferase reporter cells, primary screen, cell-based, NIH3T3, luminescence. NIH3T3-HGL HSE-luciferase, MG132-induced, luminescence 8 h; active compounds read low. activity change, negative = inhibition, % at 7.5 µM (by protocol). 300,000 compounds, 0.77% hits. AID 2098, 2009;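 active = more than half of replicate wells show activity change below -50%, luminescence cut by over half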;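 also: luciferase reports HSF-1 transcriptional activity via heat shock element; 0% = median of DMSO wells and -100% = zero luminescence signal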
# HSP90 inh: HSP90 inhibitors, primary screen, cell lysate, luminescence; AID 1789, 2009; inhibition, % at 5.6 µM; 290,000 compounds, 0.91% hits; Heat shock protein HSP 90 (rabbit reticulocyte lysate; luciferase refolding); Rabbit reticulocyte lysate, luciferase refolding luminescence, 3 h;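 active = inhibition above the screen-wide mean plus 3 SD, computed separately per campaign, cut at about 16% in these data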;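 also: 0% = DMSO wells and 100% = 60 µM geldanamycin wells; inhibitors lower the luminescence because luciferase stays unfolded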
# FID counter: compounds displacing fluorescent DNA intercalator, primary screen, artefact control for HCV NS3 helicase inhibitor project, biochemical, FID fluorescence; DNA fluorescent intercalator displacement; inhibition, % at 7.9 µM; AID 1845, 2009; 290,000 compounds, 0.17% hits; in the data active = inhibition above about 37%;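 also: 0% = vehicle and 100% = reference compound; higher means more ethidium bromide displaced from hairpin DNA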
# NS3 helicase inh: inhibitors of HCV NS3 helicase, primary screen, biochemical, Cy5 molecular beacon fluorescence. 290,000 compounds, 0.56% hits. Hepatitis C virus NS3 helicase. inhibition, % at 10.9 µM. NS3 helicase DNA unwinding;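 active = inhibition above the mean of all tested compounds plus 3 SD, set per campaign, cut at about 35% in these data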;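 also: 0% = DMSO wells and 100% = thioflavine S control wells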
#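 Assay system: hepatitis C virus NS3 helicase domain fragment enzyme. Also added: annealed dual-labelled DNA beacon duplex, ATP-started. Timing: 1 h reaction at 25 °C, ATP-initiated. Technique: Cy5 fluorescence at 0 and 60 min, beacon hairpin quenching. Evaluation: % inhibition of unwinding. Replication: one well per compound.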
# Active calls of the source: *; / = no result given. Only some compounds are listed: those with a hit (about 3.9% of all), similar ones and a draw of the others.
SMILES,HCV core dimer,HSF1 activator,HSF1 inh,HSP90 inh,FID counter,NS3 helicase inh
Cc1cc(-c2ccccc2)oc(=O)c1NC(=O)c1ccccc1,-5.0,3.7,-4.9,-0.1,-2.6,11.8
COc1cccc(CNC(=O)C2CCN(S(=O)(=O)c3cccc4nonc34)CC2)c1,-1.4,-8.2,-2.3,-3.5,-10.2,-2.1
COc1ccccc1-n1cnnc1SCC(=O)N1CCOCC1,-1.2,4.9,-11.0,0.0,-6.7,-6.2
Nc1nnnn1/N=C/C(Br)=C/c1ccccc1,9.0,252.1*,188.0,1.4,-3.0,2.7
COc1ccc(-c2csc(NC3OC(=O)c4c3ccc(OC)c4OC)n2)cc1OC (centres undefined),-2.0,60.0*,43.2,0.1,-21.3,-2.2
COc1ccc2[nH]cc(/C=C/C(=O)c3ccccc3)c2c1,2.8,112.7*,63.2,-1.6,-3.1,-11.4
Cc1cc2nc(Sc3c([N+](=O)[O-])nc(C)n3Cc3ccccc3)[nH]c2cc1C,10.9,95.1*,77.3,5.9,-13.2,2.1
Brc1ccc2oc(-c3ccn[nH]3)cc2c1,3.3,57.1*,30.2,1.7,1.3,-9.8
COc1ccc(C(=O)NNC(=O)c2ccccn2)cc1,-0.8,-75.6,-67.7*,75.5*,-1.4,10.4
Cc1ccc(NC(=O)c2cc(NC(=O)c3ccco3)ccc2N2CCCCC2)cc1,15.2,7.3,1.2,2.0,-1.1,0.3
Cc1ccc(NCCC(=O)c2cccs2)cc1,0.3,13.1,17.4,7.4,3.5,-2.4
COc1ccc(/C=C\C(=O)CC(O)(c2ccccc2)C(F)(F)F)cc1 (centres undefined),0.0,8.4,4.7,11.3,-12.8,-4.8
COc1ccc(OC2C(=O)N(Cc3ccc4c(c3)OCO4)C2c2sccc2C)cc1 (centres undefined),12.4,-80.2,-75.1*,-1.1,-16.7,-13.1
O=c1cc(-c2c(F)c(F)c(F)c(F)c2F)oc2ccccc12,14.6,-10.2,0.4,-4.1,-1.4,-1.8
CSc1cccc(NC(=S)N2CCC(N(C)C3CCCCC3C)CC2)c1 (centres undefined),-2.0,-1.1,-3.2,1.6,16.2,-7.4
C/C=C\C=C/C(=O)Nc1cccc(C2=NOC3(C2)C[C@@H](C(N)=O)N(C(=O)c2ccccc2)C3)c1 (some centres undefined),20.6,/,5.3,/,/,/
Cc1ccc(NC2Sc3ccccc3NC2=O)cc1 (centres undefined),-0.3,17.0,2.9,2.1,-4.3,4.5
O=C(NCc1ccccc1)C1=C[C@@H](C2CCCCC2)C[C@@H](OCCCCO)O1,-5.1,-4.2,4.3,/,/,/
CC1Cc2ccccc2N1Cc1nc2cc(Cl)ccc2c(=O)[nH]1 (centres undefined),71.5*,16.1,-1.9,-2.5,-11.0,2.6
COCc1cc(=O)[nH]c(Nc2nc3ccc(C)cc3o2)n1,-6.8,209.6*,171.1,-1.1,-14.7,-2.6
CC1(C)CC2CC(C)(CN2C(=O)CCCN2C(=O)c3ccccc3C2=O)C1 (centres undefined),-1.0,-68.6,-56.6*,4.5,-30.0,2.4
N#Cc1ccsc1NC(=O)COc1ccc(-c2nnco2)cc1,96.4*,-16.1,0.9,-2.3,-2.0,4.3
Cc1ccc(NC(=O)c2sc3nc4c(c(-c5ccco5)c3c2N)CCC4)cc1,10.2,-0.1,-0.2,-0.6,-13.3,27.5
CCc1nc(N2CCN(S(=O)(=O)c3ccc(Br)cc3)CC2)c2c(C)c(C)sc2n1,9.7,76.7*,42.3,4.8,-1.0,-0.6
O=C(CSc1nc2ccccc2[nH]1)Nc1ccc(F)c(F)c1,6.0,-71.3,-61.2*,3.7,0.6,-13.8
SMILES,HCV core dimer,HSF1 activator,HSF1 inh,HSP90 inh,FID counter,NS3 helicase inh
O=C(c1ccc(-c2nnc(Nc3ccccc3)c3ccccc23)cc1)N1C[C@H]2C[C@H](C1)c1cccc(=O)n1C2,60.4*,-6.1,5.8,-0.1,-31.1,-1.3
CC(=O)C1=C(C)OC2(O)c3ccccc3C(=O)C12O (centres undefined),-23.9,59.1*,14.3,2.3,-3.3,-2.9
Cc1cccc2c1N(CCOc1ccccc1Cl)C(=O)C2=O,3.3,-23.2,-6.9,2.9,-14.4,10.2
CCN(CC)CCn1c(=S)[nH]c2cc(Cl)ccc2c1=O,-1.3,-12.5,-2.2,0.7,2.8,-3.8
CSc1nnc(-c2ccc(C(F)(F)F)nc2C)o1,0.9,10.1,7.1,2.2,5.1,-0.7
Cc1ccc2nc(SCc3ccc([N+](=O)[O-])cc3)[nH]c2c1,-4.1,82.2*,67.3,-5.8,8.2,-1.2
O=C(NCc1ccccc1Cl)c1cc(=O)[nH]c2ccccc12,0.7,-3.7,-1.4,0.5,-6.8,-3.5
CCOC(=O)Cn1nnc(-c2cccc(OC)c2)n1,-3.9,66.7*,24.2,2.2,-5.8,6.8
COC(=O)C1=NN(C(=O)c2ccccc2)C(O)(c2ccc([N+](=O)[O-])cc2)C1 (centres undefined),/,272.6*,191.4,1.4,-4.6,17.1
CC(C)(C)c1ccc(C(=O)NC(=S)NNC(=O)c2cccs2)cc1,2.4,-56.4,-59.8*,-0.5,-1.3,12.8
COCC(O)CNc1ccccc1 (centres undefined),-3.6,4.7,5.3,-3.4,-1.6,-8.2
Clc1cc(Cl)c2nc(N3CCOCC3)sc2c1,1.9,33.9,19.6,0.7,-1.8,-8.3
Cc1ccc(C2NC(=O)c3ccccc3N2)s1 (centres undefined),4.3,66.9*,46.2,3.9,-5.7,24.7
Cc1cccc2nc(CNC(=O)CC3C(=O)NCCN3Cc3cccc(F)c3)cn12 (centres undefined),-12.8,8.8,-2.1,-1.8,-16.3,6.5
COc1cccc(NC(=O)CSc2nc3n[nH]c(C)c3c(=N)n2-c2cccc(OC)c2)c1,4.5,17.6,7.2,-0.4,-5.5,-31.9
C/C(=N/OCC(=O)NCCCCCCNC(=O)CO/N=C(/C)c1cccs1)c1cccs1,1.2,26.8,10.2,5.5,-44.2,18.0
COc1ccc(/C=C/C(=O)c2ccccc2)c(OC)c1,-1.2,72.2*,30.6,-0.9,-3.8,-1.6
CC1=NN(c2ccccc2)C(=O)C1N=Nc1ccc(C)cc1 (centres undefined),-1.7,20.1,2.0,-1.9,2.0,-2.5
Cc1ccc(SCC(=O)OCC(=O)NC2CCCCCCC2)cc1,1.6,-5.0,-5.9,/,/,/
C[C@@]12C(=O)Nc3ccccc3C(=O)N1[C@H]1c3cc(Br)ccc3OC[C@@H]1[C@@H]2c1ccccc1,26.1,/,/,/,/,/
COc1ccc(C=C(c2nc3ccccc3s2)c2nc3ccccc3s2)cc1O,21.1,131.5*,124.3,1.8,-21.2,-10.7
COc1ccc(C2CC(c3ccc4ccccc4c3OC(C)=O)=NN2C(C)=O)cc1 (centres undefined),4.7,93.7*,56.4,6.4,-46.0,-14.0

# Screening results as filed in PubChem.
